Measured values reported in ChEMBL document CHEMBL5705892, “MK-2206, an allosteric Akt inhibitor, enhances antitumor efficacy by standard chemotherapeutic agents or molecular targeted drugs in vitro and in vivo” (Mol Cancer Ther, 2010).
Active and inactive are the calls of the source. The rule behind the calls is not given here.

Experiments:
[1] = test system: NCI-H661; test: Induction of apoptosis in human NCI-H661 cells assessed as fold induction of capsase-3/7 activity measured after 24 to 48 hrs in presence of carboplatin by caspase-glo 3/7 assay; assay type: functional; settings: time 24-48 hrs
[2] = molecular target: RAC-alpha serine/threonine-protein kinase (Homo sapiens) (UniProt P31749); test: Inhibition of AKT phosphorylation at S473 residue in human NCI-H1993 cells at 3 umol/L measured after 4 to 24 hrs in presence of carboplatin by MSD assay; settings: time 4-24 hrs
Sequence of RAC-alpha serine/threonine-protein kinase (Homo sapiens) (P31749 whole entry): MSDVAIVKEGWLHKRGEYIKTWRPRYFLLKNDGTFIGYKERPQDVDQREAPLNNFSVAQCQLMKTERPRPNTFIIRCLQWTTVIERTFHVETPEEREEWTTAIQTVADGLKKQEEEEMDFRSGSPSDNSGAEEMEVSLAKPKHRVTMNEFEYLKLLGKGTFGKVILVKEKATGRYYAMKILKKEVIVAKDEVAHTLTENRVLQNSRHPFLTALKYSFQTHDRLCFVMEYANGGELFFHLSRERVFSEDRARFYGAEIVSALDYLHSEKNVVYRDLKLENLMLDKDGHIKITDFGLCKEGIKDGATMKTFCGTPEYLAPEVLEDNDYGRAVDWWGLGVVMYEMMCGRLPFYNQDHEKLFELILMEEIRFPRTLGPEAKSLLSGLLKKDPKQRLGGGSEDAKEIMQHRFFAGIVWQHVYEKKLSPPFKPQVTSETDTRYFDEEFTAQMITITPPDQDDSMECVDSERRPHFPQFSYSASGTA

[3] = test system: NCI-H460; test: Synergistic antiproliferative activity against human NCI-H460 cells assessed as combination index at ED25 to ED90 measured after 72 hrs in presence of gemcitabine by celltiter-glo assay; assay type: functional
[4] = molecular target: RAC-alpha serine/threonine-protein kinase (Homo sapiens) (UniProt P31749); test: Inhibition of AKT in human HCC827 cells assessed as reduction in AKT phosphorylation at S473 residue at 5 umol/L measured after 5 hrs in presence of erlotinib by Western blot analysis; assay type: cell-based; settings: dose 5.0 µmol/L
[5] = test system: HCC70; test: Synergistic antiproliferative activity against human HCC70 cells assessed as combination index at ED75 measured after 96 hrs in presence of lapatinib by celltiter-glo assay; assay type: functional
[6] = Toxicity in human NCI-H292 cells xenografted CD-1 mouse assessed as death at 360 mg/kg, po administered once a week for 2 weeks starting 2 hrs post-erlotinib treatment and measured during compound dosing; assay type: organism-based; settings: in vivo, 336 h
Procedure, shortened: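 NCI-H292 cells in 50% Matrigel/PBS injected s.c. into flank of female CD1-nude mice; dosing began after 2 wk at mean tumour 0.2 cm³, n = 5/group. […] Body weight and signs monitored; treatment ended day 16.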

[7] = test system: BT-20; test: Synergistic antiproliferative activity against human BT-20 cells assessed as combination index at ED90 measured after 72 hrs in presence of docetaxel by celltiter-glo assay; assay type: functional
Procedure, shortened: (§1)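 Cells grown in RPMI 1640 with 10% heat-inactivated FBS at 37°C, 5% CO₂. Seeded at 2 to 3 × 10³ per well; drugs added 24 h later. […] Viability read as cellular ATP by CellTiter-Glo. CI calculated by Chou–Talalay from median-effect plots at ED50, ED75 and ED90.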

[8] = test system: HCC1954; test: Synergistic antiproliferative activity against human HCC1954 cells assessed as combination index at ED75 treated 24 hrs prior to lapatinib and measured after 72 hrs by celltiter-glo assay; assay type: functional; settings: time 96 hrs
[9] = test system: NCI-H292; test: Antitumor activity against human NCI-H292 cells xenografted in CD-1 mouse assessed as tumor growth suppression at 120 mg/kg, po administered 3 times per week for 2 weeks and measured twice a week during compound dosing by caliper method; assay type: functional, organism-based
Procedure, shortened: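 Female CD1-nude mice carried s.c. NCI-H292 cells in Matrigel/PBS and were randomized at 0.2 cm³, n = 5. […] MK-2206 (30% Captisol) was given 2 h later at 120 mg/kg po on days 0, 2, 4, 7, 9, 11, or at 360 mg/kg on days 0 and 7. Control received vehicle. Caliper volume twice weekly.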

[10] = test system: SK-OV-3; test: Synergistic antiproliferative activity against lapatinib pretreated human SK-OV-3 cells assessed as combination index at ED75 measured after 72 hrs by celltiter-glo assay; assay type: functional
[11] = Toxicity in human SK-OV-3 cells xenografted CB17/icr SCID mouse assessed as mortality at 60 to 120 mg/kg, po administered 3 times per week for 2 weeks starting 2 hrs post lapatinib treatment and measured during compound dosing; assay type: organism-based; settings: in vivo, 336 h, dose 60-120 mg/kg
Procedure, shortened: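 SK-OV-3 cells in 50% Matrigel/PBS injected s.c. into flank of female C.B-17/ICR-scid mice; dosing began after 3 wk, randomized at mean tumour 0.13 cm³ (n = 5). Lapatinib 100 mg/kg p.o. in distilled water 5 d/wk for 2 wk; MK-2206 in 30% Captisol p.o. days 0, 2, 4, 7, 9, 11. Body weight and physical signs monitored.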

[12] = test system: NCI-H1299; test: Synergistic antiproliferative activity against human NCI-H1299 cells assessed as combination index at ED90 measured after 72 hrs in presence of erlotinib by celltiter-glo assay; assay type: functional
[13] = In vivo inhibition of AKT phosphorylation at S473 residue in human NCI-H292 cells xenografted mouse at 120 mg/kg, po administered as single dose measured after 12 hrs by Western blot analysis relative to control; assay type: functional
[14] = test system: A2780; test: Synergistic antiproliferative activity against human A2780 cells assessed as combination index at ED50 measured after 72 hrs in presence of 5-FU by celltiter-glo assay; assay type: functional
Procedure, shortened: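 Cells were seeded at 2–3 × 10³ per well in RPMI 1640 with 10% FBS. At 24 h, MK-2206 and the partner drug were added simultaneously at constant concentration ratios spanning each agent's IC₅₀, for 72 h. Growth was read as cellular ATP by CellTiter-Glo. CI was taken from median-effect plots of each agent alone and in combination (Chou–Talalay), at ED₅₀, ED₇₅ and ED₉₀.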

[15] = test system: HCC70; test: Induction of apoptosis in human HCC70 cells assessed as increase in caspase-3/7 activity at 3 umol/L measured after 48 hrs in presence of lapatinib by caspase-glo 3/7 assay relative to control; assay type: functional; settings: dose 3 µmol/L
Procedure, shortened: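 HCC70 cells were grown in RPMI 1640 with 10% heat-inactivated FBS at 37°C in 5% CO₂. They were exposed for 48 h to MK-2206 (0, 0.03, 0.3, 3 µmol/L), with or without lapatinib (0, 1, 3, 5, 10 µmol/L). Caspase-3/7 activity was read by Caspase-Glo 3/7 luminescence and expressed as fold induction over the DMSO vehicle control. The experiment was run twice, and representative data were reported.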

[16] = test system: MDA-MB-231; test: Synergistic antiproliferative activity against human MDA-MB-231 cells assessed as combination index at ED50 measured after 72 hrs in presence of docetaxel by celltiter-glo assay; assay type: functional; procedure, shortened: as §1
[17] = test system: NCI-H292; test: Synergistic antiproliferative activity against human NCI-H292 cells assessed as combination index at ED90 measured after 72 hrs in presence of erlotinib by celltiter-glo assay; assay type: functional
[18] = test system: NCI-H441; test: Synergistic antiproliferative activity against human NCI-H441 cells assessed as combination index at ED25 to ED90 measured after 72 hrs in presence of carboplatin by celltiter-glo assay; assay type: functional
[19] = Toxicity in human NCI-H460 cells xenografted CD1 nude mouse assessed as body weight loss at 120 mg/kg, po administered 3 times per week for 2 weeks measured during compound dosing relative to control; assay type: organism-based; settings: in vivo, 336 h
[20] = test system: SK-BR-3; test: Synergistic antiproliferative activity against human SK-BR-3 cells assessed as combination index at ED75 measured after 96 hrs in presence of lapatinib by celltiter-glo assay; assay type: functional
[21] = test system: HCC1954; test: Synergistic antiproliferative activity against lapatinib pretreated human HCC1954 cells assessed as combination index at ED75 measured after 72 hrs by celltiter-glo assay; assay type: functional
[22] = test system: UMC-11; test: Synergistic antiproliferative activity against human UMC-11 cells assessed as combination index at ED25 to ED90 measured after 72 hrs in presence of carboplatin by celltiter-glo assay; assay type: functional

With Cl.NC1(c2ccc(-c3nc4ccn5c(=O)[nH]nc5c4cc3-c3ccccc3)cc2)CCC1 the “fold change (FC)” value [1] was 2, the inhibition [2] was “Active” and the CI [3] was 0.33. The inhibition [4] was “Active”, the CI75 [5] was 0.18 and the Activity [6] was “Non-Toxic”. The CI90 [7] was 0.5, the CI75 [8] was 0.18 and the Activity [9] was “inactive”. For the same compound, the CI75 [10] was 0.18, the Activity [11] was “Non-Toxic” and the CI90 [12] was 0.52. The inhibition in vivo at 120 mg/kg [13] was 53.1%, the CI50 [14] was 0.68 and the “fold change (FC)” value [15] was 7. It also gave a CI50 [16] of 0.9, a CI90 [17] of 0.28 and a CI [18] of 0.46. The Activity [19] was 7%, the CI75 [20] was 0.18 and the CI75 [21] was 0.18. It also gave a CI [22] of 1.36.
